{"data": "Measurements of several laboratories", "target": "Mitogen-activated protein kinase kinase kinase 7 (MAP3K7, Homo sapiens, UniProt O43318)", "Residues used in one study (O43318 1-606)": "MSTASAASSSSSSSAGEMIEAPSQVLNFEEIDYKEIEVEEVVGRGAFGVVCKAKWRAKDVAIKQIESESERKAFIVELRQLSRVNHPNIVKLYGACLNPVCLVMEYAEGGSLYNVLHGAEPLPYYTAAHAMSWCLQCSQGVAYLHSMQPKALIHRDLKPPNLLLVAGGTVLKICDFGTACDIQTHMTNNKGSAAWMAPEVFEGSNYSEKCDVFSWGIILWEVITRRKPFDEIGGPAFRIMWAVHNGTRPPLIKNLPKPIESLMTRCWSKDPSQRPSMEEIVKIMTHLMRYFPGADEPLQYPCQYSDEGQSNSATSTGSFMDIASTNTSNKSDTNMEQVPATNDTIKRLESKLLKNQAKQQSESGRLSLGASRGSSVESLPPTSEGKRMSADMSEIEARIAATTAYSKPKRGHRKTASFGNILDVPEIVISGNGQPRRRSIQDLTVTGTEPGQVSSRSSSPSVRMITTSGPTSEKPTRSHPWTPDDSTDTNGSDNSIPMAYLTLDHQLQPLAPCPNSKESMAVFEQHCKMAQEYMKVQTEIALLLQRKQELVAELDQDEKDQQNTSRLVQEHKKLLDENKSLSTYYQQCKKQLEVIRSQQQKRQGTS"}
{"Structure (SMILES)": "O=C1NC(=O)c2cc(Nc3ccc(F)cc3)c(Nc3ccc(F)cc3)cc21", "effect on": "cell-free assay", "concentration": "0.5 µM", "quantity": "remaining signal", "result": "98.8%"}
{"Structure (SMILES)": "COc1ccc2cc(OCC3(C(=O)O)CN(C(=O)c4ccc(F)cc4)C3)ccc2c1", "effect on": "cell-free assay", "method": "competition with immobilised ligand", "concentration": "1 µM", "quantity": "remaining binding", "result": "96%"}
{"Structure (SMILES)": "CN1CC(Oc2cnc(C#N)cc2-c2ccn3nc(NC(=O)C4CC4)cc3c2)C1", "effect on": "enzyme activity", "mode": "inhibitor", "concentration": "1 µM", "quantity": "inhibition", "result": "8%"}
{"Structure (SMILES)": "Nc1ncnc2occ(-c3ccc(NC(=O)Nc4cc(C(F)(F)F)ccc4F)cc3)c12", "effect on": "cell-free assay", "mode": "inhibitor", "concentration": "20 µM", "quantity": "remaining signal", "result": "3.7%"}
{"Structure (SMILES)": "COc1cc(Cl)c(C(=O)N[C@@H](CN[C@H]2CC[C@@H](N)CC2)Cc2ccc(C#N)cc2)cc1-c1ccc(CN[C@H](C)c2ccc(C)cc2)o1", "effect on": "enzyme activity", "mode": "inhibitor", "concentration": "1 µM", "quantity": "remaining activity", "result": "96%"}
{"Structure (SMILES)": "CS(=O)(=O)CCNCc1ccc(-c2ccc3ncnc(Nc4ccc(OCc5cccc(F)c5)c(Cl)c4)c3c2)o1", "effect on": "cell-free assay", "concentration": "0.5 µM", "quantity": "remaining signal", "result": "89%"}
{"Structure (SMILES)": "Cc1ccc(Nc2nccc(N(C)c3ccc4c(C)n(C)nc4c3)n2)cc1S(N)(=O)=O", "effect on": "enzyme activity", "mode": "inhibitor", "concentration": "0.3 µM", "quantity": "inhibition", "result": "-8%"}
{"Structure (SMILES)": "FC(F)(F)Oc1cccc(-c2cnc3ccc(-c4ccncc4)nn23)c1", "effect on": "enzyme activity", "mode": "inhibitor", "method": "radiometric", "concentration": "5 µM", "quantity": "activity vs control", "result": "58%"}
{"Structure (SMILES)": "O=c1nc(-c2ccccn2)sc2ccccc12", "effect on": "binding", "method": "competition with immobilised ligand", "concentration": "1 µM", "quantity": "remaining binding", "result": "78%"}
{"Structure (SMILES)": "Cc1cc(NC(=O)c2cccc3cc(-c4cccc5[nH]nc(N)c45)ccc23)ccc1F", "effect on": "enzyme activity", "mode": "inhibitor", "concentration": "0.1 µM", "quantity": "activity vs control", "result": "100%"}
{"Structure (SMILES)": "CC1=C(C#N)C(c2ccc3c(c2)c(NC(=O)c2ccccc2C)nn3C)C(C#N)=C(C)N1", "effect on": "cell-free assay", "method": "competition with immobilised ligand", "concentration": "1 µM", "quantity": "remaining binding", "result": "74%"}
{"Structure (SMILES)": "CCN(CC)CCNC(=O)c1c(C)[nH]c(/C=C2\\C(=O)Nc3ccc(F)cc32)c1C", "effect on": "enzyme activity", "mode": "inhibitor", "concentration": "10 µM", "quantity": "inhibition", "result": "92%"}
{"Structure (SMILES)": "Cc1sc(C(=O)NC2COC2)cc1-n1cc(NC(=O)Nc2c(F)cccc2Cl)cn1", "effect on": "enzyme activity", "mode": "inhibitor", "concentration": "10 µM", "quantity": "remaining activity", "result": "98.4%"}
{"Structure (SMILES)": "CO[C@@H](C)c1c(Nc2ccc([C@H](N(C)C(=O)C3CCS(=O)(=O)CC3)C(F)(F)F)cc2)cnc2cc(Cl)nn12", "effect on": "cell-free assay", "method": "competition with immobilised ligand", "concentration": "1 µM", "quantity": "remaining binding", "result": "89%"}
{"Structure (SMILES)": "COc1cc(Nc2cnc(C#N)c(O[C@H](C)CN(C)C)n2)ncc1-c1cnn(C)c1", "effect on": "enzyme activity", "mode": "inhibitor", "method": "radiometric", "concentration": "1 µM", "quantity": "remaining activity", "result": "97%"}
{"Structure (SMILES)": "FC(F)c1nc2ccccc2n1-c1nc(N2CCOCC2)nc(N2CCOCC2)n1", "effect on": "enzyme activity", "mode": "inhibitor", "concentration": "10 µM", "quantity": "remaining activity", "result": "97%"}
{"Structure (SMILES)": "N[C@@H]1CCN(c2nccc(-c3cnn4ncccc34)n2)C1", "effect on": "binding", "concentration": "1 µM", "quantity": "remaining binding", "result": "91%"}
{"Structure (SMILES)": "CCCCNc1ncc2c(-c3ccc(F)cc3)nn(C[C@H]3CC[C@H](N)CC3)c2n1", "effect on": "target engagement in cells", "mode": "inhibitor", "method": "chemoproteomics", "concentration": "20 mM", "quantity": "inhibition", "result": "16%"}
{"Structure (SMILES)": "Cc1cc(C)c(-n2ccn3nc(-c4cccnc4)cc23)cc1NC(=O)c1cc(C#N)cc(S(F)(F)(F)(F)F)c1", "effect on": "cell-free assay", "method": "competition with immobilised ligand", "concentration": "0.1 µM", "quantity": "remaining binding", "result": "66.2%"}
{"Structure (SMILES)": "Cc1cnc(NC2CCOCC2)nc1-n1cnc(C(=O)NC(CN)c2cc(F)cc(Cl)c2)c1 (stereo not drawn)", "effect on": "enzyme activity", "mode": "inhibitor", "method": "radiometric", "concentration": "1 µM", "quantity": "remaining activity", "result": "98%"}
{"Structure (SMILES)": "Cc1cc(-n2nc(Cc3cc(F)cc(C(F)(F)F)c3)nc2C)ccc1C(N)=O", "effect on": "cell-free assay", "method": "competition with immobilised ligand", "concentration": "1 µM", "quantity": "remaining binding", "result": "100%"}
{"Structure (SMILES)": "CC(C)c1ccc(NC(=O)c2cccs2)c(-c2nc3ccccc3[nH]c2=O)c1", "effect on": "enzyme activity", "mode": "inhibitor", "concentration": "1 µM", "quantity": "activity vs control", "result": "106%"}
{"Structure (SMILES)": "O=C(NC[C@@H]1[C@H]2CN(C(=O)OCc3cc(C(F)(F)F)cc(C(F)(F)F)c3)C[C@@H]12)c1ccc2[nH]nnc2c1", "effect on": "cell-free assay", "method": "competition with immobilised ligand", "concentration": "1 µM", "quantity": "remaining binding", "result": "94%"}
{"Structure (SMILES)": "Cc1ccc(C(=O)Nc2ccc(CN3CCN(C)CC3)c(C(F)(F)F)c2)cc1C#Cc1cnc2cccnn12", "effect on": "enzyme activity", "mode": "inhibitor", "concentration": "23.5 nM", "quantity": "remaining activity", "result": "3.3%"}
{"Structure (SMILES)": "Cc1nccc(COC(=O)N2C[C@@H]3[C@@H](CNC(=O)c4ccc5[nH]nnc5c4)[C@@H]3C2)n1", "effect on": "cell-free assay", "method": "competition with immobilised ligand", "concentration": "1 µM", "quantity": "remaining binding", "result": "75%"}
{"Structure (SMILES)": "N#CCCc1ccc2c(c1)-c1[nH]c3ccc([N+](=O)[O-])cc3c1CC(=O)N2", "effect on": "cell-free assay", "concentration": "0.5 µM", "quantity": "remaining signal", "result": "38.1%"}
{"Structure (SMILES)": "O=C(Nc1cnn(-c2csc(C(=O)NC3COC3)c2)c1)Nc1c(F)cccc1Cl", "effect on": "enzyme activity", "mode": "inhibitor", "concentration": "5 µM", "quantity": "remaining activity", "result": "109%"}
